Rows were chosen to be rich in hits. Some 3.9% of all compounds tested hit in one or more screens of this group.
CHO parental Ca: signal in parental CHO cells, OX1R antagonist counter-screen | parental CHO-K1, ATP-induced calcium, Fluo-8 fluorescence | inhibition, % at 5.6 µM | 0.63% of 330,000 active;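 active means inhibition above that plate's mean sample inhibition plus 3 SD, cut at about 26% in these data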;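 further: 0% = ATP-challenged DMSO wells and 100% = DMSO wells without ATP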
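Material: Parental CHO cells | Reagent: ATP | Compound dosing: Single nominal dose of 5.6 µM per compound | Detection: Intracellular calcium via Fluo-8 no-wash fluorescent dye | Read-out: % inhibition of ATP-induced calcium mobilization | Benchmarks: Low control ATP plus DMSO, high control DMSO only | Replicates: Singlicate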
TAAR1 agonist: agonists of human TAAR1; Q96RJ0; CHO RD-HGA16 TAAR1, Fluo-8 calcium fluorescence; vehicle wells 0%, saturating PEA agonist 100%; activation, % at 3 µM; 0.99% of 360,000 active; AID 624467;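 active means activation above the mean activation of all test compounds in the run plus 3 SD, cut at about 38% in these data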
Target sequence (Q96RJ0 whole entry, looked up): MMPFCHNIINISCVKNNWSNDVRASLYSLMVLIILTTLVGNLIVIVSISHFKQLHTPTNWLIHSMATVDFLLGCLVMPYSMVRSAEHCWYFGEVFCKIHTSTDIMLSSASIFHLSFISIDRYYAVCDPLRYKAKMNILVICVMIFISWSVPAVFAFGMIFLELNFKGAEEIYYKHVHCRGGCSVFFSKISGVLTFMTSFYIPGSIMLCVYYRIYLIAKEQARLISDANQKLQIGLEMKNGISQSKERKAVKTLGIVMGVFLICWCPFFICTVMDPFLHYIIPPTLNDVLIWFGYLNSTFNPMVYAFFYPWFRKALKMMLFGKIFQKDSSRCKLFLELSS
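Benchmarks: low control DMSO, high control PEA (EC100); System: CHO RD-HGA16 cells carrying human TAAR1 plus Gα16; Detection: Fluo-8 fluorescence, 5 s baseline then 140 s kinetic read; Schedule: 17-24 h plating, Fluo-8 75 min 37 °C, 30 min RT; Read-out basis: % activation from peak over basal fluorescence ratio, DMSO-to-PEA scaled.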
OX1R antag-1: blocks the human orexin 1 receptor; O43613; CHO/OX1R cells, Fluo-8 calcium fluorescence, orexin A; inhibition, % at 5 µM; 0.43% of 330,000 active;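 active means inhibition above its plate's threshold, mean inhibition of all tested compounds on the plate plus 3 SD, cut at about 37% in these data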;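 further: 0% = orexin A challenge wells and 100% = SB-334867-A antagonist wells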
Target sequence (O43613 whole entry, looked up): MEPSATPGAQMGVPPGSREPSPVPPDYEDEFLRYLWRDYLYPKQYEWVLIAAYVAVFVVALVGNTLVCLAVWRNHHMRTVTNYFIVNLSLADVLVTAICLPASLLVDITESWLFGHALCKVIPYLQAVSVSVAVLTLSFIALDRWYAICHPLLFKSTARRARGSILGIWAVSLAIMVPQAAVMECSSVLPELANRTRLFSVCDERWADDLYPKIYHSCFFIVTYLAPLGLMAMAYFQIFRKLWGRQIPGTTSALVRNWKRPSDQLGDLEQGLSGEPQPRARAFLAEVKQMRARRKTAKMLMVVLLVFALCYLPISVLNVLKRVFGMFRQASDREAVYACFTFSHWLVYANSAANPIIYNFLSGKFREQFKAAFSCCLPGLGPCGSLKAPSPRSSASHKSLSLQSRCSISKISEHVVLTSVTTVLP
OX1R antag-2: antagonists of human orexin 1 receptor (OX1R); 1.8% of 330,000 active; OX1R-expressing cells, FRET antagonist read-out; O43613; inhibition, % at 6.6 µM; in the data active means inhibition mostly above about 38%, no sharp cut-off; inactive means mostly below about 40%;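 further: 0% = agonist challenge alone and 100% = reference antagonist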
TAAR1 antagonist: antagonists of human TAAR1. Q96RJ0. CHO RD-HGA16 TAAR1, Fluo-8 calcium fluorescence, antagonist. inhibition, % at 3 µM. 1.5% of 360,000 active. AID 624466;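 active means inhibition above a per-plate cutoff, the mean inhibition of test compounds on that plate plus 3 SD, cut at about 49% in these data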;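 further: 0% = DMSO plus EC80 beta-PEA response and 100% = DMSO alone without agonist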
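Assay system: RD-HGA16 CHO cells with stable hTAAR1 and Gα16 / Reagent: EC80 β-phenethylamine stimulus / Doses: 3 µM, single point / Timing: dye loading 75 min at 37 °C, then 30 min room temperature / Measured by: Fluo-8 intracellular calcium dye fluorescence, real-time kinetic reads / Controls: vehicle wells and EC80 agonist wells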
TAAR1 ag conf: human TAAR1 agonism, confirmed. activation, % at 3 µM. shares compounds with TAAR1 agonist. 82% of 2,400 active. CHO RD-HGA16 TAAR1, Fluo-8 calcium fluorescence; scaled: DMSO 0%, maximal phenethylamine 100%;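 active means activation above a cutoff set at the run's mean compound activation plus 3 SD, cut at about 39% in these data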
Ga16 nonsel ag: nonselective agonism, TAAR1 counter-screen | CHO-Ga16 parental, Fluo-8 calcium fluorescence; normalized to maximal ATP response, DMSO zero | activation, % at 3 µM | shares compounds with TAAR1 agonist | 50% of 2,400 active;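 active means activation above the run cutoff, the mean activation over all tested wells plus 3 SD, cut at about 12% in these data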;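 further: 0% = DMSO wells and 100% = maximal ATP response on the peak over basal ratio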
TAAR1 desensitize: human TAAR1 agonist that also desensitizes the receptor | shares compounds with TAAR1 agonist | CHO RD-HGA16 hTAAR1, Fluo-8 calcium, beta-PEA response inhibition | inhibition, % at 3 µM | 46% of 2,400 active;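 active means inhibition above the run cutoff, the mean inhibition of all test compounds plus 3 SD, cut at about 49% in these data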;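 further: beta-PEA stimulus applied at its EC80; loss of beta-PEA calcium signal after compound pretreatment read as receptor desensitization; 0% = DMSO with beta-PEA at EC80 and 100% = DMSO alone without agonist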
Ga16 nonsel ant: counter-screen for TAAR1 agonists: nonselective Ga16 antagonists. shares compounds with TAAR1 agonist. inhibition, % at 3 µM. CHO-Ga16 ATP-induced calcium, Fluo-8 fluorescence. 39% of 2,400 active;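 active means inhibition above the plate's mean compound inhibition plus 3 SD, computed per plate, cut at about 22% in these data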;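 further: 0% = EC80 ATP with DMSO and 100% = DMSO wells without ATP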
* = called active by the depositor; . = not tested or not shown.

SMILES | CHO parental Ca | TAAR1 agonist | OX1R antag-1 | OX1R antag-2 | TAAR1 antagonist | TAAR1 ag conf | Ga16 nonsel ag | TAAR1 desensitize | Ga16 nonsel ant
COc1ccc([C@H]2CC(=O)C[C@@H](CCn3cc(-c4ccccn4)nn3)O2)cc1 | . | 1.2 | . | . | -23.6 | . | . | . | .
CN1C(=O)CC(N2CCN(CC(=O)N3CCCC3)CC2)C1=O (stereo unspecified) | 16.8 | 4.0 | 0.6 | 9.5 | 6.7 | . | . | . | .
CCOC(=O)C1(C)CCCN1C(=O)c1csnn1 (stereo unspecified) | . | 1.2 | . | . | -28.5 | . | . | . | .
Clc1ccc(/C=N/Nc2ncnc3ccccc23)cc1Cl | -19.8 | 44.6* | -11.7 | 22.1 | 14.3 | 19.0 | 13.1* | 13.5 | -1.8
CN1c2ccccc2C(C)(C)C12C=Nc1c(cc(N3CCOCC3)c3ccccc13)O2 (stereo unspecified) | . | 7.9 | . | . | 15.8 | . | . | . | .
O=C(NCCc1ccccc1)c1coc(=O)c(Br)c1 | . | 87.3* | . | . | 80.2* | 94.4* | 0.6 | 79.7* | 7.6
CC(=O)Nc1ccc(S(=O)(=O)N(C)CC(=O)OC(C)C(=O)NC2(C#N)CCCCC2)cc1 (stereo unspecified) | . | -0.3 | . | . | 7.2 | . | . | . | .
CN1C(=S)N(c2cccnc2)C(=O)/C1=C\c1ccc(N(C)C)cc1 | . | 73.8* | . | . | 33.0 | 29.3 | 38.6* | 41.6 | 49.6*
CCCNC(=O)C1(C)CCCN(Cc2cc(-c3ccccc3)n(C)n2)C1 (stereo unspecified) | . | -1.1 | . | . | 7.9 | . | . | . | .
O=C(NC(c1ccccc1)c1ccsc1)C1CCN(CCOc2ccc(Cl)cc2Cl)CC1 (stereo unspecified) | . | 15.7 | . | . | 22.1 | . | . | . | .
CCOC(=O)c1ccc(NC(=S)N2CCSC2c2ccc(OC)cc2)cc1 (stereo unspecified) | -5.0 | 92.6* | -17.4 | 6.7 | 72.4* | 82.8* | 37.5* | 67.4* | 43.6*
O=c1c(O)c(-c2cccs2)oc2ccc(Cl)cc12 | 70.5* | 291.8* | 91.6* | 22.5 | 110.0* | 151.8* | 151.5* | 89.0* | 84.7*
CC1OC2CC(=O)OC2C2=C1C(=O)c1c(O)cccc1C2=O (stereo unspecified) | . | 64.0* | . | . | 58.1* | 69.3* | 40.6* | 70.7* | 61.6*
CCc1ccccc1NC(=O)CN(C)Cc1c(O)ccc2ccccc12 | -0.5 | 9.0 | -9.1 | 7.4 | -9.9 | . | . | . | .
CC(C)C(=O)Nc1ccc(NC(=O)c2cc3ccccc3o2)cc1 | -6.0 | 54.1* | -23.7 | 12.1 | 14.4 | 45.3* | 21.2* | 49.4* | 28.2*
OC(COc1ccc(CNCCc2ccccc2F)cc1)CN1CCCCC1 (stereo unspecified) | -20.6 | . | 1.2 | 11.2 | . | . | 2.4 | . | 4.4
CCOC(=O)[C@]12CCC=C1N(Cc1ccccc1)C(=O)[C@H](CC(=O)NCCc1ccccc1OC)C2 | . | 69.7* | . | . | 52.3* | 91.3* | -0.4 | 75.4* | -7.3
COc1cccc(-c2noc(CCC(=O)NCCc3ccccc3)n2)c1 | -8.2 | 47.2* | -26.4 | 7.6 | -0.1 | 66.6* | 1.9 | 23.4 | 10.7
COC(=O)c1c(-c2ccc(OC)cc2)c2c(c3c4cc(OC)ccc4n(S(=O)(=O)c4ccc(C)cc4)c13)C(=O)N(C)C2 | . | -1.3 | . | . | -21.3 | . | . | . | .
CS(=O)(=O)Nc1ccccc1-c1ccc2nccn2c1 | . | 0.8 | . | . | 6.4 | . | . | . | .
O=c1[nH]ncc(N/N=C\c2ccc(O)cc2O)c1Cl | -7.9 | 73.5* | -18.7 | 15.2 | 30.1 | 79.9* | 1.0 | 66.8* | 9.1
CSc1ccc(Cn2nnc(C(=O)NCc3ccccc3)c2N)cc1 | 4.8 | 98.3* | 25.1 | 1.7 | 75.1* | 104.8* | 48.2* | 59.5* | 41.1*
O=C(c1ccccc1-c1ccccc1)N1CCN(c2ccccn2)CC1 | -22.8 | 1.7 | -38.2 | 10.4 | -4.7 | . | . | . | .
O=C(NCc1ccccc1)[C@@H]1CCCN1C(=O)[C@H]1CCCN1C(=O)N1CCCCC1 | . | -0.4 | . | . | -2.7 | . | . | . | .
COc1cccc(NC(=S)N2CCn3c(nc4ccccc43)C2)c1 | -0.2 | 4.6 | -5.3 | 4.1 | -3.4 | . | . | . | .
SMILES | CHO parental Ca | TAAR1 agonist | OX1R antag-1 | OX1R antag-2 | TAAR1 antagonist | TAAR1 ag conf | Ga16 nonsel ag | TAAR1 desensitize | Ga16 nonsel ant
COc1ccc(Br)cc1/C=C/C(=O)Nc1c(C)cccc1C | -21.0 | -0.2 | -34.6 | 2.0 | -5.3 | . | . | . | .
C=CCN=C1NC(c2ccccc2C(F)(F)F)C(C(=O)OC)=C(C)N1Cc1cccc(C(F)(F)F)c1 (stereo unspecified) | . | 1.5 | . | . | -8.1 | . | . | . | .
O=c1c2nnn(-c3ccc(Cl)cc3)c2ncn1Cc1ccccn1 | -19.0 | 476.3* | -18.7 | 18.6 | 86.4* | 4.8 | 2.5 | 1.9 | 11.6
CC1CCN(c2cc(N(C)CCO)c([N+](=O)[O-])c3nonc23)CC1 | -4.5 | 1.4 | -13.2 | 38.8 | -14.5 | . | . | . | .
OC[C@@H]1CN(CCc2ccccc2)C[C@H](n2cnc3c(NCc4ccc(F)cc4)ncnc32)O1 | . | 66.0* | . | . | 0.6 | 75.3* | 1.3 | 23.4 | 0.7
COc1ccc(-c2noc(CCC(=O)NCCc3ccccc3)n2)cc1 | -13.0 | 50.8* | -26.8 | 17.3 | -1.0 | 62.3* | 4.2 | 31.5 | 9.9
NC(=Nc1ccc(Br)cc1)c1ccccc1 | -6.0 | 49.8* | -1.1 | 8.8 | 40.3 | 55.3* | 27.3* | 48.5 | 18.1
O=[N+]([O-])c1cc(C(F)(F)F)ccc1NCCc1ccccn1 | 11.3 | 0.0 | -2.0 | 20.2 | -10.9 | . | . | . | .
COc1cc2[nH]c(C(=O)N3CCc4ccccc4C3)cc2c(OC)c1OC | -24.8 | 44.1* | -17.6 | -0.9 | -12.0 | 71.9* | 4.7 | 16.9 | 7.6
Cc1c(NCc2cc(Cl)ccc2O)c(=O)n(-c2ccccc2)n1C | 1.3 | 49.7* | -29.8 | 11.3 | 25.5 | 25.0 | 6.4 | 23.7 | 13.0
O=C(CCN1Cc2ccccc2C1)c1ccc2c(c1)OCCO2 | -3.3 | 38.2* | -7.8 | 11.7 | 7.0 | 67.8* | 3.2 | 12.8 | 11.8
Cc1cc(C)c(C#N)c(SCC(=O)c2cc(C)n(CCc3ccccc3)c2C)n1 | 45.9* | 91.2* | -4.4 | 27.9 | 51.9* | 93.0* | 2.0 | 99.9* | 16.9
O=C(N=Nc1c(O)n(C2OC(=O)c3ccccc32)c2ccccc12)c1ccc(O)cc1 (stereo unspecified) | -14.2 | 71.0* | -5.1 | 12.8 | 34.7 | 8.3 | 8.5 | 14.3 | 18.5
COc1ccc(/C=C/C(=O)NC(=S)NNC(=O)c2c(-c3ccccc3)noc2C)cc1 | -3.6 | 93.1* | -6.9 | -0.6 | 49.0* | 68.3* | 65.9* | 51.6* | 52.0*
O=C(O)C1C2CC(C(Br)C2Br)C1C(=O)O (stereo unspecified) | . | 2.1 | . | . | -5.8 | . | . | . | .
